Assay results collected from several papers.
Each line is one published result; the experiments were not run side by side.
Target: Serine/threonine-protein kinase PLK2 (PLK2, Homo sapiens, UniProt Q9NYY3)

Cn1cc(-c2cccc(N3CCc4c(sc5c4CC(C)(C)C5)C3=O)c2CO)cc(Nc2ccncn2)c1=O — inhibition (enzyme activity, inhibitor; 1 µM): 21%
Nc1ncc(-c2nc(N3CCOCC3)nc(N3CCOCC3)n2)c(C(F)F)n1 — remaining binding (binding, competition with immobilised ligand; 10 µM): 73%
Cn1cncc1[C@@](O)(COc1ccc(C#N)cc1-c1ccc(OC(F)(F)F)cc1)c1ccc(C#N)cc1 — remaining binding (cell-free assay, competition with immobilised ligand; 1 µM): 86%
Cn1cc(-c2cc(F)cc(N3CCn4c(cc5c4CCCC5)C3=O)c2CO)cc(Nc2ccc(N3CCN(C4COC4)CC3)cn2)c1=O — inhibition (enzyme activity, inhibitor; 0.1 µM): 18%
N#CC1(c2ccccn2)CCN(Cc2cc(C(=O)O)c(=O)n3ccccc23)CC1 — remaining binding (cell-free assay, competition with immobilised ligand; 1 µM): 80%
CC(C)(C)c1cc(C=C(C#N)C#N)cc(Br)c1O — remaining activity (enzyme activity, inhibitor; 0.5 µM): 92.6%
COc1ncccc1-c1cnn2ccc(N3CCN(C(=O)OC(C)C)CC3)nc12 — remaining binding (binding, competition with immobilised ligand; 1 µM): 96%
Cc1nn(C)cc1-c1nc2c(N3CCN(Cc4ccc(Cl)cc4)CC3)c(Cl)cnc2[nH]1 — remaining binding (binding, competition with immobilised ligand; 1 µM): 93%
O=c1[nH]c2ccccc2n1C1CCN(Cc2ccc(-c3[nH]c4cc5ncnc5cc4nc3-c3ccccc3)cc2)CC1 — remaining signal (cell-free assay; 0.5 µM): 95.5%
